Columns and labels:
Ero1α/β-null platelets [1] = format: cell-based, mouse
How it was run: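 Washed mouse platelets (2 × 10^8/mL in HEPES-Tyrode; C57BL/6 or Ero1α/β-null) were pretreated 20 min at 37°C with 0.1% DMSO vehicle or test compound. Agonist was added for 5 min at 37°C. Cells were stained 15 min with labelled anti-P-selectin or JON/A (activated αIIbβ3) and read by flow cytometry as geometric mean fluorescence intensity.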

C57BL/6 mice [2] = assay: Tail bleeding time and hemoglobin content; format: in vivo, mouse; conditions: iv 0.3 μg/g BW
mouse platelets [3] = assay: Analysis of cell viability; format: cell-based; conditions: 5 μM; incubation 20 minutes to 24 hours
How it was run: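 Platelets were isolated from ACD blood of C57BL/6, WT control or Ero1α/β CKO mice (8–12 weeks) and washed in HEPES-Tyrode buffer at 2 × 10^8 cells/mL. They were incubated at 37°C with vehicle (0.1% DMSO) or test compound for various times. Cells were then labelled with FITC-annexin V for 20 min and read by flow cytometry.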

human platelets [4] = assay: Platelet aggregation assay and ATP secretion; format: cell-based; conditions: 1 μM; 0.015 U/ml thrombin or 0.05 µg/ml CRP
How it was run: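 Washed human platelets, isolated from ACD blood with PGE1 washes and resuspended in HEPES-Tyrode, were pretreated 20 min at 37°C with 0.1% DMSO vehicle or test compound. After agonist addition, aggregation and ATP secretion were recorded in a lumi-aggregometer at 37°C, stirring at 1,000 rpm.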

Recombinant human ERO1α = biological target: T1, Recombinant human ERO1α (Homo sapiens, UniProt Q96HE7); assay: fluorescence-based ERO1α activity assay; format: biochemical; conditions: read-out: IC50 (ERO1α activity); mean ± SD, n = 3
T1 sequence (Q96HE7 24-468): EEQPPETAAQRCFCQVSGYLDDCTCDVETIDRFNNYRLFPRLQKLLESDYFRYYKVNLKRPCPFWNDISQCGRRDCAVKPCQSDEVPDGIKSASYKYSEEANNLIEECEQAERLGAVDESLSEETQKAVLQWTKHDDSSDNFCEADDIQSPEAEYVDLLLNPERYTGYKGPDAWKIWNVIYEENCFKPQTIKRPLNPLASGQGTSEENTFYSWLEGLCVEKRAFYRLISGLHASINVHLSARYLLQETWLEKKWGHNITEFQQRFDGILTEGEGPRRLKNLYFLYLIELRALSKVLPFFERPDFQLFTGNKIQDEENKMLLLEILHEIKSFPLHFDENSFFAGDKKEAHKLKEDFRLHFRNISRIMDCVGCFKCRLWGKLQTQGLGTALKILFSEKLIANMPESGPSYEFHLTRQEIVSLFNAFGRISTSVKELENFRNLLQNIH

mouse platelets [5] = assay: Serotonin secretion; format: cell-based; conditions: 2.5 or 5 μM
human platelets [6] = assay: Ca2+ mobilization; format: cell-based
C57BL/6 mice [7] = assay: Ex vivo platelet activation after intravenous injection; format: in vivo, mouse; conditions: iv 0.3 μg/g BW; blood collected 10 min later
How it was run: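 C57BL/6 mice (8–12 weeks, both sexes) received iv vehicle (1% DMSO in saline) or test compound at 0.3 μg/g BW. Blood was drawn 10 min later and washed platelets were isolated. Platelets were stimulated with agonist for 5 min at 37°C and stained 15 min for P-selectin and activated αIIbβ3 (JON/A). Flow cytometry read-out was geometric mean fluorescence intensity.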

C57BL/6 mice [8] = assay: tMCAO-induced ischemic stroke; format: in vivo, mouse; conditions: iv 0.3 μg/g BW after 1 h tMCAO; 23 h reperfusion
How it was run: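 Male mice, 10–12 weeks, were anaesthetised with 1.2%–1.5% isoflurane in oxygen and given buprenorphine-ER 0.1 μg/g ip. After 1 h MCA occlusion the filament was withdrawn to restore flow. Vehicle (1% DMSO) or test compound was then given iv. After 23 h reperfusion, Bederson score, grip strength and infarct volume were assessed.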

Ero1α/β-null platelets [9] = assay: Platelet aggregation and ATP secretion in knockout platelets; format: cell-based, mouse
How it was run: (§1)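 Washed mouse platelets (WT control, C57BL/6 or Ero1α/β-null) were pretreated 20 min at 37°C with 0.1% DMSO vehicle or test compound. After agonist addition, aggregation and ATP secretion were recorded together in a lumi-aggregometer at 37°C with stirring at 1,000 rpm.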

Amplex Red assay = format: biochemical; conditions: Figure 1M, concentration not given
mouse platelets [10] = assay: Platelet aggregation assay and ATP secretion; format: cell-based
How it was run: as §1

pancreatic islet cells = assay: Glucose-stimulated insulin secretion and insulin content; format: cell-based, mouse; conditions: 1 or 5 μM; high glucose (16.7 mM)
How it was run: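 Islets were isolated by bile-duct perfusion of type V collagenase (0.45 mg/mL), handpicked and cultured overnight in RPMI/10% FCS. They were exposed 3 h in KRBH (pH 7.4) to 2.8 mM or 16.7 mM glucose, ± vehicle (0.1% DMSO) or 1 or 5 μM test compound. Ten islets per group then had 1 h in low glucose, then 1 h at 37°C under the same conditions, in technical duplicates. Supernatant insulin and acid-ethanol-extracted content were measured by ELISA.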

C57BL/6 mice [11] = assay: FeCl3-induced carotid arterial thrombosis; format: in vivo, mouse; conditions: for time to occlusion (TTO): iv 0.3 μg/g BW
How it was run: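 Male and female mice, 8–12 weeks, were anaesthetised with ip ketamine/xylazine. A 2 × 2 mm filter disc carrying 1.2 μL of 7 or 10% FeCl3 was placed on the carotid artery for 2 min. Flow was monitored by Doppler flow meter. TTO was the time from disc removal to stable occlusion (no flow for 5 min).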

[12] = at concentrations required to reduce ERO1α activity; cited from earlier work
[13] = 1 or 2.5 μM, 0.015 U/mL thrombin or 0.05 μg/mL CRP

## O=C(O)c1cc(N2N=C(C(F)(F)F)/C(=C/c3ccc(-c4ccccc4)o3)C2=O)ccc1Cl [EN460]
Ero1α/β-null platelets [1]; M6766 5 μM, EN460 2.5 μM, no agonist
  P-selectin exposure and αIIbβ3 integrin activation in resting platelets: appeared to increase the levels of these surface markers
Ero1α/β-null platelets [1]; various concentrations, 0.01 U/mL thrombin, 0.025 μg/mL CRP
  agonist-induced P-selectin exposure and αIIbβ3 integrin activation: significantly reduced
C57BL/6 mice [2]
  tail bleeding times and blood loss: did not prolong tail bleeding times or increase blood loss
Mouse platelets [3]
  annexin V binding (platelet viability): markedly increased annexin V binding within 20 min
Human platelets [4]
  platelet aggregation and ATP secretion: had no effect
Recombinant human ERO1α
  IC50: 5.5 ± 1.6 µM
Mouse platelets [5]; no agonist
  serotonin secretion from resting platelets: enhanced serotonin secretion from resting platelets
Mouse platelets [5]; thrombin or CRP
  serotonin secretion from activated platelets: either enhancing or inhibiting secretion
Human platelets [6]; 0.5 μM
  thrombin-induced Ca2+ influx: reduced thrombin-induced Ca^2+ influx
Human platelets [6]; 2 or 5 μM, activated human platelets
  Ca2+ release and influx: significantly inhibited both Ca^2+ release and influx
C57BL/6 mice [7]
  P-selectin exposure and αIIbβ3 integrin activation following thrombin stimulation (ex vivo): moderate but significant reduction
C57BL/6 mice [8]
  Bederson score: decreased the Bederson score
  grip strength: increased grip strength
  infarct volume: significantly reduced infarct volume
Ero1α/β-null platelets [9]; 2.5 μM, 0.015 U/mL thrombin
  ATP secretion: not ATP secretion
  thrombin-induced aggregation: markedly inhibited thrombin-induced aggregation
Ero1α/β-null platelets [9]; 5 μM, 0.015 U/ml thrombin
  thrombin-stimulated aggregation and ATP secretion: significantly inhibited both responses
Amplex Red assay
  inhibition of H2O2 activity: inhibits H2O2 activity
Mouse platelets [10]; 1 μM, 0.5 µM U46619
  ATP secretion: without affecting ATP secretion
  platelet aggregation: completely inhibited U46619-induced platelet aggregation
Mouse platelets [10]; 5 μM, 0.5 µM U46619
  platelet aggregation and ATP secretion: abolished both responses
Mouse platelets [10]; 5 μM, 0.015 U/mL thrombin or 0.05 μg/mL CRP
  platelet aggregation and ATP secretion: markedly inhibited platelet aggregation and ATP secretion
Mouse platelets [10]; 1-5 µM, 0.5 µM A23187
  platelet aggregation and ATP secretion: also inhibited platelet aggregation and ATP secretion
Mouse platelets [10]; 1-5 µM, high concentration of thrombin (0.1 U/ml)
  platelet aggregation and ATP secretion: significantly inhibited both responses
Mouse platelets [10]; [13]
  ATP secretion: had no effect on ATP secretion
  platelet aggregation: significantly inhibited aggregation
Mouse platelets [10]; 2.5 or 5 μM, high concentration of CRP (0.2 µg/ml)
  platelet aggregation and ATP secretion: significantly inhibited both responses
Pancreatic islet cells
  insulin secretion or content: did not reduce insulin secretion or content
C57BL/6 mice [11]; 0.1 μg/g BW, 7% FeCl3
  carotid arterial thrombosis (time to occlusion): did not inhibit carotid arterial thrombosis
C57BL/6 mice [11]; 7% FeCl3
  time to occlusion (TTO): significantly prolonged the time to occlusion
C57BL/6 mice [11]; 10% FeCl3
  time to occlusion (TTO): did not affect TTO
[12]
  thiol reactivity: exhibits thiol reactivity

Reference: PMC12393906 (Molecular Therapy, 2025)
